Laboratory results taken from ChEMBL document CHEMBL3132745, “Synthesis and Antimicrobial Activities of His(2-aryl)-Arg and Trp-His(2-aryl) Classes of Dipeptidomimetics” (Medchemcomm, 2014).
Converted amounts (≈) assume the structure as drawn. The source made the active and inactive calls.

Experiments:
[1] = Selectivity index, ratio of cytotoxicity against african green monkey Vero cells to IC50 for Cryptococcus neoformans ATCC 90113; format: toxicity, cell-based; details: read-out: Selectivity Index
[2] = Selectivity index, ratio of cytotoxicity against human KB cells to IC50 for Cryptococcus neoformans ATCC 90113; format: toxicity, cell-based; details: read-out: Selectivity Index
KB = assay: Cytotoxicity against human KB cells assessed as cell viability after 48 hrs by neutral red uptake assay; format: cell-based
Summary of the method: (§1)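 Neutral red uptake assay on human cancer lines (SK-MEL, KB, BT-549, SK-OV-3) and noncancerous mammalian cells (VERO, LLC-PK1). Highest tested concentration was 10 µg/mL.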

BT-549 = assay: Cytotoxicity against human BT549 cells assessed as cell viability after 48 hrs by neutral red uptake assay; format: cell-based; details: bt-549, 48 h; summary of the method: as §1
Cryptococcus neoformans = assay: Antifungal activity against Cryptococcus neoformans ATCC 90113 assessed as growth inhibition after 70-74 hrs by CLSI method; format: functional, organism-based; details: Cryptococcus neoformans, ATCC 90113; for IC50: read-out: IC50
Staphylococcus aureus [3] = assay: Antibacterial activity against methicillin-resistant Staphylococcus aureus ATCC 33591 assessed as growth inhibition after 16-20 hrs by CLSI method; format: functional, organism-based
Escherichia coli = assay: Antibacterial activity against Escherichia coli ATCC 35218 assessed as growth inhibition after 16-20 hrs by CLSI method; format: functional, organism-based
[4] = Selectivity index, ratio of cytotoxicity against pig LLC-PK1 cells to IC50 for Cryptococcus neoformans ATCC 90113; format: toxicity, cell-based; details: read-out: Selectivity Index
[5] = Selectivity index, ratio of cytotoxicity against human SK-MEL cells to IC50 for Cryptococcus neoformans ATCC 90113; format: toxicity, cell-based; details: read-out: Selectivity Index
SK-OV-3 = assay: Cytotoxicity against human SKOV3 cells assessed as cell viability after 48 hrs by neutral red uptake assay; format: cell-based; details: sk-ov-3, 48 h; summary of the method: as §1
Vero = assay: Cytotoxicity against african green monkey Vero cells assessed as cell viability after 48 hrs by neutral red uptake assay; format: cell-based; details: chlorocebus sabaeus; summary of the method: as §1
Aspergillus fumigatus = assay: Antifungal activity against Aspergillus fumigatus assessed as growth inhibition; format: functional, organism-based
Staphylococcus aureus [6] = assay: Antibacterial activity against Staphylococcus aureus ATCC 29213 assessed as growth inhibition after 16-20 hrs by CLSI method; format: functional, organism-based
[7] = Selectivity index, ratio of cytotoxicity against human SKOV3 cells to IC50 for Cryptococcus neoformans ATCC 90113; format: toxicity, cell-based, SK-OV-3; details: read-out: Selectivity Index
LLC-PK1 = assay: Cytotoxicity against pig LLC-PK1 cells assessed as cell viability after 48 hrs by neutral red uptake assay; format: cell-based, Sus scrofa; details: llc-pk1, 48 h; summary of the method: as §1
Pichia kudriavzevii = assay: Antifungal activity against Candida krusei assessed as growth inhibition; format: functional, organism-based
Nakaseomyces glabratus = assay: Antifungal activity against Candida glabrata assessed as growth inhibition; format: functional, organism-based
SK-MEL = assay: Cytotoxicity against human SK-MEL cells assessed as cell viability after 48 hrs by neutral red uptake assay; format: cell-based; summary of the method: as §1
[8] = Selectivity index, ratio of cytotoxicity against human BT549 cells to IC50 for Cryptococcus neoformans ATCC 90113; format: toxicity, cell-based, BT-549; details: read-out: Selectivity Index
Candida albicans = assay: Antifungal activity against Candida albicans assessed as growth inhibition; format: functional, organism-based
[9] = Staphylococcus aureus, ATCC 33591
[10] = Staphylococcus aureus, ATCC 33591, read-out: IC50

CC(C)(C)OC(=O)N[C@@H](Cc1c[nH]c(-c2cccc3ccccc23)n1)C(=O)N[C@@H](CCCNC(=N)N)C(=O)NCc1ccccc1 showed a selectivity ratio [1] greater than 3.6, a selectivity ratio [2] greater than 3.6 and an Activity (KB) greater than 10 µg/mL. For the same compound, the Activity (BT-549) was greater than 10 µg/mL, the MFC (Cryptococcus neoformans) was 5 µg/mL (≈ 7.98 µM) and the MIC (Cryptococcus neoformans) was 5 µg/mL (≈ 7.98 µM). The IC50 (Cryptococcus neoformans) was 2.79 µg/mL (≈ 4.45 µM), the MBC (Staphylococcus aureus [3]) was “inactive” and the MIC (Staphylococcus aureus [3]; [9]) was 20 µg/mL (≈ 31.9 µM). For the same compound, the IC50 (Staphylococcus aureus [3]; [10]) was 13.2 µg/mL (≈ 21.1 µM), the “growth inhibition (GI)” value (Escherichia coli) was “inactive” and the selectivity ratio [4] was greater than 3.6. The selectivity ratio [5] was greater than 3.6, the Activity (SK-OV-3) was greater than 10 µg/mL and the Activity (Vero) was greater than 10 µg/mL. The “growth inhibition (GI)” value (Aspergillus fumigatus) was “inactive”, the IC50 (Staphylococcus aureus [6]) was 16.4 µg/mL (≈ 26.1 µM) and the selectivity ratio [7] was greater than 3.6. For the same compound, the Activity (LLC-PK1) was greater than 10 µg/mL, the “growth inhibition (GI)” value (Pichia kudriavzevii) was “inactive” and the “growth inhibition (GI)” value (Nakaseomyces glabratus) was “inactive”. The Activity (SK-MEL) was greater than 10 µg/mL, the selectivity ratio [8] was greater than 3.6 and the “growth inhibition (GI)” value (Candida albicans) was “inactive”.
With CC(C)(C)OC(=O)N[C@@H](Cc1c[nH]c(-c2ccc(-c3ccccc3)cc2)n1)C(=O)N[C@@H](CCCNC(=N)N)C(=O)NCc1ccccc1 the selectivity ratio [1] was greater than 9.2, the selectivity ratio [2] was greater than 9.2 and the Activity (KB) was greater than 10 µg/mL. The Activity (BT-549) was greater than 10 µg/mL, the MFC (Cryptococcus neoformans) was 2.5 µg/mL (≈ 3.83 µM) and the MIC (Cryptococcus neoformans) was 2.5 µg/mL (≈ 3.83 µM). The IC50 (Cryptococcus neoformans) was 1.09 µg/mL (≈ 1.67 µM), the MBC (Staphylococcus aureus [3]) was “inactive” and the MIC (Staphylococcus aureus [3]; [9]) was 20 µg/mL (≈ 30.6 µM). For the same compound, the IC50 (Staphylococcus aureus [3]; [10]) was 8.97 µg/mL (≈ 13.7 µM), the “growth inhibition (GI)” value (Escherichia coli) was “inactive” and the selectivity ratio [4] was greater than 9.2. For the same compound, the selectivity ratio [5] was greater than 9.2, the Activity (SK-OV-3) was greater than 10 µg/mL and the Activity (Vero) was greater than 10 µg/mL. For the same compound, the “growth inhibition (GI)” value (Aspergillus fumigatus) was “inactive”, the IC50 (Staphylococcus aureus [6]) was 7.3 µg/mL (≈ 11.2 µM) and the MIC (Staphylococcus aureus [6]) was 10 µg/mL (≈ 15.3 µM). For the same compound, the selectivity ratio [7] was greater than 9.2, the Activity (LLC-PK1) was greater than 10 µg/mL and the “growth inhibition (GI)” value (Pichia kudriavzevii) was “inactive”. The “growth inhibition (GI)” value (Nakaseomyces glabratus) was “inactive”, the Activity (SK-MEL) was greater than 10 µg/mL and the selectivity ratio [8] was greater than 9.2. For the same compound, the “growth inhibition (GI)” value (Candida albicans) was “inactive”.
Work on CC(C)(C)c1ccc(-c2nc(C[C@H](NC(=O)[C@@H](N)Cc3c[nH]c4ccccc34)C(=O)NCc3ccccc3)c[nH]2)cc1 yielded a selectivity ratio [1] greater than 2.21, a selectivity ratio [2] greater than 2.21 and an Activity (KB) greater than 10 µg/mL. The Activity (BT-549) was greater than 10 µg/mL, the MFC (Cryptococcus neoformans) was 10 µg/mL (≈ 17.8 µM) and the MIC (Cryptococcus neoformans) was 10 µg/mL (≈ 17.8 µM). For the same compound, the IC50 (Cryptococcus neoformans) was 4.53 µg/mL (≈ 8.05 µM), the IC50 (Staphylococcus aureus [3]) was “Not Active” and the MBC (Staphylococcus aureus [3]) was “inactive”. For the same compound, the MIC (Staphylococcus aureus [3]) was “inactive”, the “growth inhibition (GI)” value (Escherichia coli) was “inactive” and the selectivity ratio [4] was greater than 2.21. For the same compound, the selectivity ratio [5] was greater than 2.21, the Activity (SK-OV-3) was greater than 10 µg/mL and the Activity (Vero) was greater than 10 µg/mL. The “growth inhibition (GI)” value (Aspergillus fumigatus) was “inactive”, the IC50 (Staphylococcus aureus [6]) was 11.7 µg/mL (≈ 20.7 µM) and the MBC (Staphylococcus aureus [6]) was “inactive”. The MIC (Staphylococcus aureus [6]) was 20 µg/mL (≈ 35.5 µM), the selectivity ratio [7] was greater than 2.21 and the Activity (LLC-PK1) was greater than 10 µg/mL. For the same compound, the “growth inhibition (GI)” value (Pichia kudriavzevii) was “inactive”, the “growth inhibition (GI)” value (Nakaseomyces glabratus) was “inactive” and the Activity (SK-MEL) was greater than 10 µg/mL. The selectivity ratio [8] was greater than 2.21 and the “growth inhibition (GI)” value (Candida albicans) was “inactive”.
Work on N[C@@H](Cc1c[nH]c2ccccc12)C(=O)N[C@@H](Cc1c[nH]c(-c2ccc(-c3ccccc3)cc2)n1)C(=O)NCc1ccccc1 yielded a selectivity ratio [1] greater than 18.5, a selectivity ratio [2] greater than 18.5 and an Activity (KB) greater than 10 µg/mL. It also gave an Activity (BT-549) greater than 10 µg/mL, an MFC (Cryptococcus neoformans) of 1.25 µg/mL (≈ 2.15 µM) and an MIC (Cryptococcus neoformans) of 1.25 µg/mL (≈ 2.15 µM). It also gave an IC50 (Cryptococcus neoformans) of 0.54 µg/mL (≈ 0.927 µM), an MBC (Staphylococcus aureus [3]; [9]) of 20 µg/mL (≈ 34.3 µM) and an MIC (Staphylococcus aureus [3]; [9]) of 10 µg/mL (≈ 17.2 µM). For the same compound, the IC50 (Staphylococcus aureus [3]; [10]) was 4.31 µg/mL (≈ 7.4 µM), the “growth inhibition (GI)” value (Escherichia coli) was “inactive” and the selectivity ratio [4] was greater than 18.5. For the same compound, the selectivity ratio [5] was greater than 18.5, the Activity (SK-OV-3) was greater than 10 µg/mL and the Activity (Vero) was greater than 10 µg/mL. The “growth inhibition (GI)” value (Aspergillus fumigatus) was “inactive”, the IC50 (Staphylococcus aureus [6]) was 2.6 µg/mL (≈ 4.46 µM) and the MBC (Staphylococcus aureus [6]) was 20 µg/mL (≈ 34.3 µM). The MIC (Staphylococcus aureus [6]) was 5 µg/mL (≈ 8.58 µM), the selectivity ratio [7] was greater than 18.5 and the Activity (LLC-PK1) was greater than 10 µg/mL. The “growth inhibition (GI)” value (Pichia kudriavzevii) was “inactive”, the “growth inhibition (GI)” value (Nakaseomyces glabratus) was “inactive” and the Activity (SK-MEL) was greater than 10 µg/mL. The selectivity ratio [8] was greater than 18.5 and the “growth inhibition (GI)” value (Candida albicans) was “inactive”.
